Source: ChEMBL document CHEMBL1148422, “N-isoquinolin-5-yl-N'-aralkyl-urea and -amide antagonists of human vanilloid receptor 1” (Bioorg Med Chem Lett, 2004)

How the values were obtained:
[1] = molecular target: T1, Transient receptor potential cation channel subfamily V member 1 (Homo sapiens, UniProt Q8NER1); test: Antagonistic activity towards human vanilloid receptor subtype 1 expressed in HEK293 cell […], as inhibition of agonist-induced intracellular [Ca2+] levels.; assay type: functional, cell-based
T1 sequence (Q8NER1 whole entry): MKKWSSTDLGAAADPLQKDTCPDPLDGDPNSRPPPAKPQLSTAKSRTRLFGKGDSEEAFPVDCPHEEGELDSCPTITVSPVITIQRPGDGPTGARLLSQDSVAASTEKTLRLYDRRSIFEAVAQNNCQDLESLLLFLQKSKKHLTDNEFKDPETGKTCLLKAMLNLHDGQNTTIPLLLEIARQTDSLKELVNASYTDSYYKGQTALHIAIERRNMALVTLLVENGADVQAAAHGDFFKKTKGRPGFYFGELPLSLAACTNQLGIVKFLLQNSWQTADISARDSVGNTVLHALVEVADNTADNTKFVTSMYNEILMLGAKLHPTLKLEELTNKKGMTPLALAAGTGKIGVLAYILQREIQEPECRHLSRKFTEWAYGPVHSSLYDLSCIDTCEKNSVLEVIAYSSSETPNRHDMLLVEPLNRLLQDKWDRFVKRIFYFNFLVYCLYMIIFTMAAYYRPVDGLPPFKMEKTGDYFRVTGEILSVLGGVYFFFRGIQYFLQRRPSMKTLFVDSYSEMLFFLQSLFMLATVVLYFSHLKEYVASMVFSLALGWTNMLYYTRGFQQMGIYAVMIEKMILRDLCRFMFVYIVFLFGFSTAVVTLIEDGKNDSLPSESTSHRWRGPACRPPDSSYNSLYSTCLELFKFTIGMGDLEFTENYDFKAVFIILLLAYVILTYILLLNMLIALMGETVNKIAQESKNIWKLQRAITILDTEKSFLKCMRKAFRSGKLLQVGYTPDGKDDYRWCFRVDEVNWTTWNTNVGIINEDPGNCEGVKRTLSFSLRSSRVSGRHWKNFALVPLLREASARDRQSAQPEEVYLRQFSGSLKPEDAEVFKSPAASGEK

[2] = molecular target: T1, Transient receptor potential cation channel subfamily V member 1; test: Binding affinity towards human vanilloid receptor subtype 1 expressed in HEK293 cell membrane using [3H]-RTX as radioligand.; assay type: cell membranes
In short: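 Membranes from hVR1/HEK293 cells homogenized twice with a Polytron in 20 mM HEPES pH 7.4 with 5.8 mM NaCl, 320 mM sucrose, 2 mM MgCl2, 0.75 mM CaCl2 and 5 mM KCl. Spun at 3000 rpm for 10 min; supernatant spun at 18,000 rpm for 20 min; pellet taken up in assay buffer.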

IC50 [1] | Ki [2] | Compound
6 nM | 0.8 nM | O=C(NCc1ccc(Cl)c(C(F)(F)F)c1)Nc1cccc2cnccc12
11 nM | 23 nM | O=C(NCc1cccc(C(F)(F)F)c1)Nc1cccc2cnccc12
1500 nM | – | O=C(/C=C/c1ccccc1)Nc1cccc2cnccc12
1000 nM | – | O=C(NCCc1ccccc1)Nc1cccc2cnccc12
32 nM | 19 nM | O=C(Nc1cccc(C(F)(F)F)c1)Nc1cccc2cnccc12
3 nM | 1.3 nM | O=C(NCc1ccc(OC(F)(F)F)cc1)Nc1cccc2cnccc12
10 nM | 17 nM | O=C(NCCc1ccc(Cl)c(Cl)c1)Nc1cccc2cnccc12
3 nM | 5 nM | O=C(NCc1ccc(C(F)(F)F)cc1)Nc1cccc2cnccc12
3 nM | 0.3 nM | CC(C)(C)c1ccc(CNC(=O)Nc2cccc3cnccc23)cc1
45 nM | – | COc1ccc(CNC(=O)Nc2cccc3cnccc23)cc1
38 nM | 60 nM | O=C(CCc1ccc(C(F)(F)F)cc1)Nc1cccc2cnccc12
4 nM | 9 nM | O=C(NCc1ccc(Cl)c(Cl)c1)Nc1cccc2cnccc12
6 nM | – | O=C(NCc1ccc(Cl)cc1)Nc1cccc2cnccc12
2400 nM | 71 nM | CCCCCc1ccc(C(=O)Nc2cccc3cnccc23)cc1
680 nM | – | COc1ccc(CCNC(=O)Nc2cccc3cnccc23)cc1
13 nM | 4 nM | CCC(C)(C)c1ccc(CCC(=O)Nc2cccc3cnccc23)cc1
490 nM | 330 nM | CCCCc1ccc(NC(=O)Nc2cccc3cnccc23)cc1
19 nM | 22 nM | O=C(NCCc1ccc(C(F)(F)F)cc1)Nc1cccc2cnccc12
19 nM | – | O=C(NCCc1cccc(C(F)(F)F)c1)Nc1cccc2cnccc12
170 nM | 17 nM | O=C(Nc1ccc(Cl)c(Cl)c1)Nc1cccc2cnccc12
410 nM | 11 nM | CC(C)(C)c1ccc(CCC(=O)Nc2cccc3cnccc23)cc1
5 nM | 1.2 nM | CC(C)(C)c1ccc(/C=C/C(=O)Nc2cccc3cnccc23)cc1
11 nM | – | O=C(NCCc1ccc(OC(F)(F)F)cc1)Nc1cccc2cnccc12
32 nM | 1.4 nM | O=C(Nc1cc(C(F)(F)F)cc(C(F)(F)F)c1)Nc1cccc2cnccc12
3 nM | – | CC(C)(C)c1ccc(CCNC(=O)Nc2cccc3cnccc23)cc1
